Calls of active or inactive are those of the source. The rule behind the calls is not given here.
Key:
[1] = molecular target: Dual specificity mitogen-activated protein kinase kinase 6 (Homo sapiens) (UniProt P52564); assay: Inhibition of N-terminal maltose binding protein-tagged human MKK6 (4 to end residues) expressed in Escherichia coli at 3 uM by filter binding assay relative to control
NIH-3T3/LISN = assay: In vivo inhibition of IGF1R in mouse NIH-3T3/LISN cells implanted in IGF1-stimulated nu/nu CD-1 mouse assessed as reduction in IGF1R phosphorylation at 30 mg/kg, po pretreated for 48 to 72 hrs followed by IGF1 stimulation and measured after 10 min by […] relative to control; format: functional, organism-based; conditions: time 2880-4330 min
Procedure, shortened: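 Time course: tumor-bearing female nu/nu CD-1 mice, three per group, given a single oral 30 mg/kg dose or vehicle. IGF-I given 10 min before blood and tumor collection at each time point. Tumor phospho-IGF-IR/total IGF-IR measured by capture-plate europium phosphotyrosine assay and expressed as % of ligand-stimulated control.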

[2] = molecular target: T1, Tyrosine-protein kinase BTK (Homo sapiens, UniProt Q06187); assay: Inhibition of N-terminal His6-tagged recombinant full-length human BTK expressed in baculovirus infected Sf21 cells by filter binding assay
[3] = molecular target: Mitogen-activated protein kinase 11 (Homo sapiens) (UniProt Q15759); assay: Inhibition of N-terminal GST fusion protein corresponding to full-length human SAPK2b expressed in Escherichia coli at 3 uM by filter binding assay relative to control
Procedure, shortened: (§1)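 Outsourced single-concentration screen in a commercial panel of 233 protein kinases, run as radiometric filter-binding activity assays. Test agent was tested at 0.3 or 3 µmol/L, as given in each line, from a 10 mmol/L DMSO stock. Activity is expressed as percent inhibition relative to control.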

[4] = molecular target: Tyrosine-protein kinase ZAP-70 (Homo sapiens, UniProt P43403); assay: Inhibition of ZAP70 (unknown origin)
[5] = molecular target: Calcium/calmodulin-dependent protein kinase type IV (Homo sapiens) (UniProt Q16566); assay: Inhibition of C-terminal His6-tagged recombinant full length human CaMKIV expressed in baculovirus infected Sf21 cells at 3 uM by filter binding assay relative to control
Procedure, shortened: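 KinaseProfiler panel of 233 kinases: radiometric filter-binding activity assays with compound at 0.3 or 3 µmol/L. Read-out is percent inhibition.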

[6] = molecular target: Tyrosine-protein kinase receptor UFO (Homo sapiens) (UniProt P30530); assay: Inhibition of N-terminal His6-tagged recombinant human Axl (473 to end residues) expressed in Sf21 cells at 3 uM by filter binding assay relative to control
[7] = molecular target: Receptor-type tyrosine-protein kinase FLT3 (Homo sapiens, UniProt P36888); assay: Inhibition of N-terminal GST tagged recombinant human Flt3 (564 to end residues) expressed in Sf21 cells by filter binding assay
[8] = molecular target: T1, Tyrosine-protein kinase BTK; assay: Inhibition of N-terminal His6-tagged recombinant full-length human BTK expressed in baculovirus infected Sf21 cells at 0.3 uM by filter binding assay relative to control; procedure, shortened: as §1
[9] = molecular target: Serine/threonine-protein kinase pim-1 (Homo sapiens) (UniProt P11309); assay: Inhibition of N-terminal GST-tagged recombinant human full-length Pim-1 expressed in Escherichia coli cells at 0.3 uM by filter binding assay relative to control; procedure, shortened: as §1
[10] = molecular target: Serine/threonine-protein kinase D2 (PRKD2) (Homo sapiens) (UniProt Q9BZL6); assay: Inhibition of N-terminal His6 tagged, recombinant full-length human PKD2 expressed in Sf21 cells at 0.3 uM by filter binding assay relative to control
[11] = molecular target: SRSF protein kinase 1 (Homo sapiens) (UniProt Q96SB4); assay: Inhibition of N-terminal GST-tagged recombinant human SRPK1 expressed in Escherichia coli at 0.3 uM by filter binding assay relative to control; procedure, shortened: as §1
[12] = molecular target: Serine/threonine-protein kinase PAK 1 (Homo sapiens, UniProt Q13153); assay: Inhibition of PAK1 (unknown origin)
[13] = molecular target: Vascular endothelial growth factor receptor 1 (Homo sapiens) (UniProt P17948); assay: Inhibition of N-terminal GST-tagged recombinant human Flt1 (783 to end residues) expressed in baculovirus infected Sf21 cells at 0.3 uM by filter binding assay relative to control; procedure, shortened: as §1
[14] = Antiproliferative activity against human RDES cells assessed as reduction in cell viability after 72 hrs by CellTiter-Glo assay; format: functional, cell-based; conditions: RD-ES
Procedure, shortened: (§2)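 Cells seeded in 96-well plates, left overnight at 37°C, then exposed to a range of test concentrations for 72 h. Viability read by CellTiter-Glo luminescence; IC50 from four-parameter curve fit. Lines kept at 37°C, 5% CO2, in recommended growth medium.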

[15] = molecular target: Tyrosine-protein kinase Yes (Homo sapiens) (UniProt P07947); assay: Inhibition of N-terminal His6 tagged recombinant full-length human Yes expressed in baculovirus infected Sf21 cells at 3 uM by filter binding assay relative to control; procedure, shortened: as §1
[16] = molecular target: Tyrosine-protein kinase Blk (Mus musculus) (UniProt P16277); assay: Inhibition of N-terminal His6-tagged recombinant full-length mouse Blk expressed in baculovirus infected Sf21 cells at 0.3 uM by filter binding assay relative to control; procedure, shortened: as §1
[17] = molecular target: Insulin receptor (Mus musculus) (UniProt P15208); conditions: CD-1, dose 10-60 mg/kg, route po, time 242.0 min
[18] = Inhibition of recombinant mouse N-terminal 6His-tagged full length P110alpha/full length mouse […] expressed in baculovirus infected Sf21 cells at 0.3 uM by filter binding assay relative to control; conditions: condition cancer
[19] = molecular target: Insulin receptor (Mus musculus) (UniProt P15208); conditions: CD-1, dose 30.0 mg/kg, route po, time 2-24 hrs
Insulin receptor = Insulin receptor (Homo sapiens, UniProt P06213); assay: Inhibition of N-terminal His6-tagged recombinant human IR (1005 to 1310 residues) expressed in baculovirus infected Sf21 cells by filter binding assay
SK-OV-3 = assay: Antiproliferative activity against human SK-OV-3 cells assessed as reduction in cell viability after 72 hrs by CellTiter-Glo assay; format: functional, cell-based; conditions: SK-OV-3, 72 h; procedure, shortened: as §2
[20] = Antitumor activity against mouse NIH-3T3/LISN cells implanted in nu/nu CD-1 mouse assessed as reduction in tumor growth at 30 mg/kg, po administered twice daily for 21 days relative to control; format: functional; conditions: 504 h, time 21 day, read-out: TGI
Procedure, shortened: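 Exponentially growing cells implanted s.c. in the right flank of 8–10-wk-old female athymic nu/nu CD-1 mice. At 150–200 mm3, block-randomized by tumor size into groups of eight. Oral dosing once or twice daily for 21 d; vehicle 20% sulfobutylether-β-cyclodextrin, pH 3.5. Calipers twice weekly; volume = length×width²/2. Growth inhibition = 100×[1 − treated growth/vehicle growth].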

[21] = molecular target: Proto-oncogene tyrosine-protein kinase Src (Homo sapiens, UniProt P12931); assay: Inhibition of SRC1 (unknown origin)
NCI-H929 = assay: Antiproliferative activity against human NCI-H929 cells assessed as reduction in cell viability after 72 hrs by CellTiter-Glo assay; format: functional, cell-based; conditions: NCI-H929, 72 h; procedure, shortened: as §2

Sequence of Insulin receptor (Mus musculus) (P15208 28-748 limits assumed): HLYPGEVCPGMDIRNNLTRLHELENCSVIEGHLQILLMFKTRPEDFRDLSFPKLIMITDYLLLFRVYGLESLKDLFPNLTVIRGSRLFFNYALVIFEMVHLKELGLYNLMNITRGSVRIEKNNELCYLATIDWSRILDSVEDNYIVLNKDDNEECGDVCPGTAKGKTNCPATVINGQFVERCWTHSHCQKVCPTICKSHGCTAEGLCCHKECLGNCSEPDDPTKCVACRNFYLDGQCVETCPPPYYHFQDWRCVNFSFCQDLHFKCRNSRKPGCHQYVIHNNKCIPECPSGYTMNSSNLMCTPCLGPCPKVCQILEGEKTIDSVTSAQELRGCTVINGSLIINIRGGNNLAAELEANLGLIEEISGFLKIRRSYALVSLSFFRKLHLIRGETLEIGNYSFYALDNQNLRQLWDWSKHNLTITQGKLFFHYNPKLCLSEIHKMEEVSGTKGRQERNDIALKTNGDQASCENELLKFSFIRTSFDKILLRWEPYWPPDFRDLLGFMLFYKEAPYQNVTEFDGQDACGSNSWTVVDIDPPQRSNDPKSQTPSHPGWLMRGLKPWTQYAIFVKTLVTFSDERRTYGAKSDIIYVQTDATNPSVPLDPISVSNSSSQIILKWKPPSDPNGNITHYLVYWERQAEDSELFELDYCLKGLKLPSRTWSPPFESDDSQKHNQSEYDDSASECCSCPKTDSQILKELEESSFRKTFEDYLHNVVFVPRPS
Sequence of Insulin receptor (Mus musculus) (P15208 753-1372 limits assumed): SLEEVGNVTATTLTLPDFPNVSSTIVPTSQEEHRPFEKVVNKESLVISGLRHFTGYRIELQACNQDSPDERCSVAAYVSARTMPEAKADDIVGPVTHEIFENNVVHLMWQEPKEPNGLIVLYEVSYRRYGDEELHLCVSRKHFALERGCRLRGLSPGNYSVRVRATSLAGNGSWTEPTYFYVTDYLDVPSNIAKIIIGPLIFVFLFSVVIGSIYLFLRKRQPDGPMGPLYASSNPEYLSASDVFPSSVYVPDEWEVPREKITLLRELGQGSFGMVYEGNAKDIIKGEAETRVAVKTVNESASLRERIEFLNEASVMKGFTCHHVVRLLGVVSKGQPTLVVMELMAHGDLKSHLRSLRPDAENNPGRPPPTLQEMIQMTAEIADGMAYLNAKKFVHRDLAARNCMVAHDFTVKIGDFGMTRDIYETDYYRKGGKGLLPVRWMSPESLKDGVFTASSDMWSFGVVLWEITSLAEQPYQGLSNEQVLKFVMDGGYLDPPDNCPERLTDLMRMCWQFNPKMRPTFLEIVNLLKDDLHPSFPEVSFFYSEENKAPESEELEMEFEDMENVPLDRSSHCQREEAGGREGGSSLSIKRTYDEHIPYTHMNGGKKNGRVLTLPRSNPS
T1 sequence (Q06187 whole entry, the tested form may be a part): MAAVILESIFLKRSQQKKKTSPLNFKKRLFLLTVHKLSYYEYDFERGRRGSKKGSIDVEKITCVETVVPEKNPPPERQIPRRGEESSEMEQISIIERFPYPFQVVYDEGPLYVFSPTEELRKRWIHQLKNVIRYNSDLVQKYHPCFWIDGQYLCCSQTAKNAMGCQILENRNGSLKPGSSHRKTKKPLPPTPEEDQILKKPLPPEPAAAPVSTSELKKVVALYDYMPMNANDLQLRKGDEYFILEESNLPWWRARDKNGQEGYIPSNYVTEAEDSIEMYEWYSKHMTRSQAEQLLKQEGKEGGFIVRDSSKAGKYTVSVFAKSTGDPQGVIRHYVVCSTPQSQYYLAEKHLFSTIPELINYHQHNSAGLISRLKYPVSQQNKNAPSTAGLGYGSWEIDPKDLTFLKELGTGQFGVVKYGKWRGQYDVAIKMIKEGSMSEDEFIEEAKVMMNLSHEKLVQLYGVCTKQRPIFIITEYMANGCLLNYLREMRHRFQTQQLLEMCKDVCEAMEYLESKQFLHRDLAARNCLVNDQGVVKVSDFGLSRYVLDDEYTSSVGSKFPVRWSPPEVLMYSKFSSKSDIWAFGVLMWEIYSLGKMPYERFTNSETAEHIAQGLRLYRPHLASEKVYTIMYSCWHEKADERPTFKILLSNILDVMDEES
Sequence of Insulin receptor (P06213 28-758 limits assumed): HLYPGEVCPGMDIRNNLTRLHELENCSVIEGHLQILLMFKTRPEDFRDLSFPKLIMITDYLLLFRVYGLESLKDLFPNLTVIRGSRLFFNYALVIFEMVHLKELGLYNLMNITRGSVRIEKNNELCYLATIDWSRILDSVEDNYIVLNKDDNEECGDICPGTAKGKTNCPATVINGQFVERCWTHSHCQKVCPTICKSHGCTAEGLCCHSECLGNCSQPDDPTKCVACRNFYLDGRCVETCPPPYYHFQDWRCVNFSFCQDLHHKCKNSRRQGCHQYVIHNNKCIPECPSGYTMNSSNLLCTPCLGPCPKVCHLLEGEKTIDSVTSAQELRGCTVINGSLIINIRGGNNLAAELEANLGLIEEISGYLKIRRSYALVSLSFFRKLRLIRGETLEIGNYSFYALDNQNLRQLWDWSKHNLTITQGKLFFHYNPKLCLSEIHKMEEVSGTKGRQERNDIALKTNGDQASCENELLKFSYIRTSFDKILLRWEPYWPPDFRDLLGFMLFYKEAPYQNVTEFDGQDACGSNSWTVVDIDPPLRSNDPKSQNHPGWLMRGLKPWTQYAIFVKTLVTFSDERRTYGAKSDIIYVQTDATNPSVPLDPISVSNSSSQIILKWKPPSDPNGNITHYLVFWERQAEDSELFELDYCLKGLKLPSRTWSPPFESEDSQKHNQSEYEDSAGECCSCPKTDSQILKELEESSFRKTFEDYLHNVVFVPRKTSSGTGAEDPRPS
Sequence of Insulin receptor (P06213 763-1382 limits assumed): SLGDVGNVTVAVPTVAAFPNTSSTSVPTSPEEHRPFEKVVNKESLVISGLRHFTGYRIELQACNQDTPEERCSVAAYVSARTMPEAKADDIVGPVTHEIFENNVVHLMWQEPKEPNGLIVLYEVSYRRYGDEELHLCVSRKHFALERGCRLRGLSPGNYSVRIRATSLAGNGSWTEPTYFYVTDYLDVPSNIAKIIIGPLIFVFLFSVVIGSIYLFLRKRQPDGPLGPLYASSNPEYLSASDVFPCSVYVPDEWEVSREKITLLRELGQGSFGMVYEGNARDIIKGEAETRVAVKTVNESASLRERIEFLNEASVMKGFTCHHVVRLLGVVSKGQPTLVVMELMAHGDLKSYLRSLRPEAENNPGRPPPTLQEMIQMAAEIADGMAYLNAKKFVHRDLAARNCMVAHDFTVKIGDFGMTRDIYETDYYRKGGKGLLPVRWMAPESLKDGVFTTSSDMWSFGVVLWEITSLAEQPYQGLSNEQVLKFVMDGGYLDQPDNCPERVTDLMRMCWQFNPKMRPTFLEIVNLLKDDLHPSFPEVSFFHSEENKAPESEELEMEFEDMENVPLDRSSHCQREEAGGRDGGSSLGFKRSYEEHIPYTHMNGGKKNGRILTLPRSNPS
Sequence of Proto-oncogene tyrosine-protein kinase Src (P12931 2-536 limits assumed): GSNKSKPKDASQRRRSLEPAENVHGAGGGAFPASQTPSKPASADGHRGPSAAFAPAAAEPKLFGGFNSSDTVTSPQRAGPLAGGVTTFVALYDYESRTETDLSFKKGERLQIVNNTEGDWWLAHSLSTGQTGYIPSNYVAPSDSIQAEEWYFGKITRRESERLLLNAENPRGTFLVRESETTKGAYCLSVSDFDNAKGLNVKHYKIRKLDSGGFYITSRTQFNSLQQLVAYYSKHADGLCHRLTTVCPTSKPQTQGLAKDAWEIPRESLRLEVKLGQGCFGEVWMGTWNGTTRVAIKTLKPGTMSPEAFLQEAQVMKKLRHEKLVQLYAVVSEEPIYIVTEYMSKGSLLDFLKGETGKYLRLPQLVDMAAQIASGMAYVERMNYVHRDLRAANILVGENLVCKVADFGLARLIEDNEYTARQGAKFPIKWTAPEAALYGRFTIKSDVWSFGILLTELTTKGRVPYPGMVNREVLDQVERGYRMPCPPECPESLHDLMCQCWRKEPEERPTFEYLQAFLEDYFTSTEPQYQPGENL
Sequence of Tyrosine-protein kinase Blk (Mus musculus) (P16277 whole entry): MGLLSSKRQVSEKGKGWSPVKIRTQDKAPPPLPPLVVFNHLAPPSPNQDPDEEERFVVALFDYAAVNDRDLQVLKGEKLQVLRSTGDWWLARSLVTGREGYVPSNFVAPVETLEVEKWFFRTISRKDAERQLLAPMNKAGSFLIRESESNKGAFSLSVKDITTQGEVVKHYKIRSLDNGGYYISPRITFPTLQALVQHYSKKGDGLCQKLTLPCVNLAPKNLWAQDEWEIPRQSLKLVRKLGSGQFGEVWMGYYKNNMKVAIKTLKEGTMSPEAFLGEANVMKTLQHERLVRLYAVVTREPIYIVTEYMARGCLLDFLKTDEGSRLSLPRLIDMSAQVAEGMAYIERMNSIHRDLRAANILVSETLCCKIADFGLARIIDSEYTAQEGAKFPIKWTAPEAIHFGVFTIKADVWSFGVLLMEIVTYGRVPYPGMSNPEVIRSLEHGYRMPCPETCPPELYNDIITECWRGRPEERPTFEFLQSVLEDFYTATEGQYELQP
Sequence of Dual specificity mitogen-activated protein kinase kinase 6 (Homo sapiens) (P52564 whole entry): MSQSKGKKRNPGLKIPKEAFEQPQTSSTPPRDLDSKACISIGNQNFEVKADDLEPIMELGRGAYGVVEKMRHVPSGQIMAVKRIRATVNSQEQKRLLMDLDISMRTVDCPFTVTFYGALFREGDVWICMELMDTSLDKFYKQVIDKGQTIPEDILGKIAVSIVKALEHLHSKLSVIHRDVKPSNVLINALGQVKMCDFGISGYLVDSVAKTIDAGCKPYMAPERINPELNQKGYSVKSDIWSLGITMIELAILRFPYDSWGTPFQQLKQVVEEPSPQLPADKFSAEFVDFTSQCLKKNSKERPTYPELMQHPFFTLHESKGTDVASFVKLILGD

CCc1cc(Nc2nccc(-c3c(-c4ccc(OC)c(C(=O)Nc5c(F)cccc5F)c4)nc4ccccn34)n2)c(OC)cc1N1CCC(N2CCN(S(C)(=O)=O)CC2)CC1
inhibition [1]: 0%
inhibition (NIH-3T3/LISN): inactive
IC50 [2]: 357 nM
inhibition [3]: 11%
IC50 [4]: > 20000 nM
inhibition [5]: 10%
inhibition [6]: 1%
IC50 [7]: 2850 nM
inhibition [8]: 11%
inhibition [9]: -8%
inhibition [10]: 4%
inhibition [11]: 1%
IC50 [12]: > 10000 nM
inhibition [13]: 10%
IC50 [14]: 62 nM
inhibition [15]: 27%
inhibition [16]: 25%
inhibition [17]: inactive
inhibition at 0.3 µM [18]: 0%
inhibition [19]: inactive
IC50 (Insulin receptor): 74 nM
IC50 (SK-OV-3): > 20000 nM
inhibition in vivo at 30 mg/kg [20]: 98%
IC50 [21]: > 10000 nM
IC50 (NCI-H929): 81 nM
